Measurements: ChEMBL document CHEMBL3877303 (J Med Chem, 2017)
Each block holds one compound with its values, some of them ahead of it. Activity calls are given as the source filed them. No cut-off for these calls is given here.

Columns and labels:
[1] = Cell cycle arrest in human MEG01 cells assessed as accumulation at G0/G1 phase at 1 uM after 24 hrs by propidium iodide/RNase staining based flow cytometry; assay type: functional; settings: MEG-01
Procedure, shortened: (§1)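 Cells were exposed to serially diluted compound, then fixed in cold 70% ethanol overnight at -20 °C. They were stained with PI/RNase buffer for DNA-content cell-cycle analysis.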

[2] = target: T1, Mast/stem cell growth factor receptor Kit (Homo sapiens, UniProt P10721); settings: 1 uM
[3] = target: Tyrosine-protein kinase Blk (Homo sapiens, UniProt P51451); test: Inhibition of full length recombinant His-tagged human BLK cytoplasmic domain expressed in baculovirus expression system measured after 1 hr by FRET based Z'Lyte assay
Procedure, shortened: (§2)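 Z'-LYTE FRET biochemical kinase assay run by Invitrogen on selected kinases identified from binding profiling; IC50 from dose-response.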

[4] = target: T1, Mast/stem cell growth factor receptor Kit; test: Inhibition of c-KIT mediated signaling pathways assessed as reduction in ERK1/2 phosphorylation at T202/Y204 in human GIST882 cells at 0.03 to 10 uM measured after 2 hrs by immunoblotting; assay type: cell-based
Procedure, shortened: (§3)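 After an ice-cold PBS wash, cells were lysed in RIPA buffer (50 mM Tris pH 8.0) with protease and phosphatase inhibitors, and protein was quantified by BCA. Lysates were run on SDS-PAGE, transferred to PVDF and blocked in 5% milk/TBST. Phospho- and total proteins were probed by immunoblot with ECL detection; β-actin served as loading control.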

[5] = target: Epithelial discoidin domain-containing receptor 1 (Homo sapiens, UniProt Q08345); settings: BaF3
[6] = target: T1, Mast/stem cell growth factor receptor Kit; settings: BaF3
[7] = target: T1, Mast/stem cell growth factor receptor Kit; test: Inhibition of c-KIT mediated signaling pathways assessed as reduction in STAT3/5 phosphorylation at Y705/Y694 in human GIST882 cells at 0.03 to 10 uM measured after 2 hrs by immunoblotting; assay type: cell-based; procedure, shortened: as §3
[8] = Cell cycle arrest in human K562 cells assessed as accumulation at G0/G1 phase at 0.3 uM after 24 hrs by propidium iodide/RNase staining based flow cytometry; assay type: functional; procedure, shortened: as §1
[9] = tested on: MEG-01; test: Induction of apoptosis in human MEG01 cells assessed as increase in cleaved caspase-3 level at 0.1 to 3 uM by Western blot analysis; assay type: functional, cell-based
[10] = tested on: KU812 cell line; test: Induction of apoptosis in human KU812 cells assessed as increase in cleaved caspase-3 level at 0.1 to 3 uM by Western blot analysis; assay type: functional, cell-based
Procedure, shortened: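 Cells were treated with DMSO or serially diluted compound for the indicated periods. They were washed in ice-cold PBS and lysed in RIPA buffer with protease/phosphatase inhibitors, and protein was quantified by BCA. Lysates were resolved by SDS-PAGE, transferred to PVDF and blocked in 5% milk/TBST. Blots were probed for PARP and caspase-3, with β-actin as loading control, and detected by ECL.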

[11] = target: T1, Mast/stem cell growth factor receptor Kit; test: Inhibition of c-KIT mediated signaling pathways assessed as reduction in S6K phosphorylation at T389 in human GIST882 cells at 0.03 to 10 uM measured after 2 hrs by immunoblotting; assay type: cell-based; procedure, shortened: as §3
[12] = target: T1, Mast/stem cell growth factor receptor Kit; test: Inhibition of recombinant C-terminal polyhistidine-tagged human c-KIT expressed in mammalian expression system assessed as residual activity at 1 uM using Tyr 06 peptide as substrate measured after 1hr by FRET based Z'Lyte assay relative to control
[13] = tested on: K562; test: Antiproliferative activity against human K562 cells xenografted in nu/nu mouse administered daily via oral gavage measured 28 days post compound treatment by Ki-67 staining based assay; assay type: functional, cell-based
Procedure, shortened: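 K562 xenograft tumors were taken after daily oral dosing. Tissue was fixed in 10% neutral-buffered formalin, paraffin-embedded and cut into 6-micron sections. […] Detection used DAB with a hematoxylin counterstain.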

[14] = target: Tyrosine-protein kinase Lck (Homo sapiens, UniProt P06239); test: Inhibition of recombinant C-terminal His-tagged human LCK cytoplasmic domain expressed in baculovirus expression system measured after 1 hr by FRET based Z'Lyte assay; procedure, shortened: as §2
[15] = target: T2, BCR/ABL p210 fusion protein (Homo sapiens, UniProt A1Z199); test: Inhibition of human BCR/ABL p210 fusion protein expressed in BAF3 cells assessed as growth inhibition measured after 72 hrs by CellTiter-Glo or CCK8 assay; assay type: cell-based
Procedure, shortened: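 Seeded at 1 to 2.5×10^4 cells/mL with various compound concentrations, 72 h. Viability read by CellTiter-Glo luminescence or CCK-8 absorbance (450/655 nm), normalized to DMSO control, GI50 from curve fit, triplicate testing.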

[16] = target: T1, Mast/stem cell growth factor receptor Kit; test: Inhibition of c-KIT autophosphorylation at Y703 in human GIST882 cells at 0.01 to 3 uM measured after 2 hrs by immunoblotting; assay type: cell-based; procedure, shortened: as §3
[17] = Half life in Sprague-Dawley rat at 10 mg/kg, po; assay type: ADME, organism-based; settings: in vivo
Procedure, shortened: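 Male Sprague-Dawley rats aged six to eight weeks were fasted overnight and then dosed iv or orally. Blood (~0.2 mL) was drawn from the jugular vein into heparin and kept on ice. Sampling was at 1 min to 8 h for iv and 5 min to 24 h for oral. Plasma was separated by centrifugation at 2-8 °C and stored at -80 °C until analysis.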

[18] = target: T2, BCR/ABL p210 fusion protein; test: Inhibition of BCR/ABL p210 fusion protein mediated signaling pathways assessed as reduction in Stat5 phosphorylation at Y694 in human MEG01 cells at 0.01 to 3 uM measured after 2 hrs by immunoblotting; assay type: cell-based; settings: MEG-01; procedure, shortened: as §3
[19] = target: T2, BCR/ABL p210 fusion protein; test: Inhibition of BCR/ABL p210 fusion protein mediated signaling pathways assessed as reduction in Stat5 phosphorylation at Y694 in human KU812 cells at 0.01 to 3 uM measured after 2 hrs by immunoblotting; assay type: cell-based; procedure, shortened: as §3
[20] = Mean residence time (0 to t) in Sprague-Dawley rat at 10 mg/kg, po; assay type: ADME, organism-based; settings: in vivo
Procedure, shortened: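 Male Sprague-Dawley rats, 6-8 weeks old, fasted overnight, dosed iv or po. Jugular vein blood (~0.2 mL, heparin) sampled at 1 min to 8 h (iv) or 5 min to 24 h (po). Plasma separated by centrifugation at 2-8 °C and stored at -80 °C before analysis.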

[21] = target: Tyrosine-protein kinase ABL1 (Homo sapiens, UniProt P00519); test: Inhibition of C-terminal His-tagged human ABL1 expressed in baculovirus infected SF9 cells using Tyr 02 peptide as substrate measured after 1 hr by FRET based Z'Lyte assay
[22] = target: T1, Mast/stem cell growth factor receptor Kit; test: Inhibition of c-KIT mediated signaling pathways assessed as reduction in AKT phosphorylation at S473 in human GISTT1 cells at 0.03 to 10 uM measured after 2 hrs by immunoblotting; assay type: cell-based; procedure, shortened: as §3

T2 sequence (A1Z199 1-97): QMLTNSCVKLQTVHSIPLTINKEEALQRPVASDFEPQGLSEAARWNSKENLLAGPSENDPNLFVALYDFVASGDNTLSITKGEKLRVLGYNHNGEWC
T1 sequence (P10721 whole entry, the tested form may be a part): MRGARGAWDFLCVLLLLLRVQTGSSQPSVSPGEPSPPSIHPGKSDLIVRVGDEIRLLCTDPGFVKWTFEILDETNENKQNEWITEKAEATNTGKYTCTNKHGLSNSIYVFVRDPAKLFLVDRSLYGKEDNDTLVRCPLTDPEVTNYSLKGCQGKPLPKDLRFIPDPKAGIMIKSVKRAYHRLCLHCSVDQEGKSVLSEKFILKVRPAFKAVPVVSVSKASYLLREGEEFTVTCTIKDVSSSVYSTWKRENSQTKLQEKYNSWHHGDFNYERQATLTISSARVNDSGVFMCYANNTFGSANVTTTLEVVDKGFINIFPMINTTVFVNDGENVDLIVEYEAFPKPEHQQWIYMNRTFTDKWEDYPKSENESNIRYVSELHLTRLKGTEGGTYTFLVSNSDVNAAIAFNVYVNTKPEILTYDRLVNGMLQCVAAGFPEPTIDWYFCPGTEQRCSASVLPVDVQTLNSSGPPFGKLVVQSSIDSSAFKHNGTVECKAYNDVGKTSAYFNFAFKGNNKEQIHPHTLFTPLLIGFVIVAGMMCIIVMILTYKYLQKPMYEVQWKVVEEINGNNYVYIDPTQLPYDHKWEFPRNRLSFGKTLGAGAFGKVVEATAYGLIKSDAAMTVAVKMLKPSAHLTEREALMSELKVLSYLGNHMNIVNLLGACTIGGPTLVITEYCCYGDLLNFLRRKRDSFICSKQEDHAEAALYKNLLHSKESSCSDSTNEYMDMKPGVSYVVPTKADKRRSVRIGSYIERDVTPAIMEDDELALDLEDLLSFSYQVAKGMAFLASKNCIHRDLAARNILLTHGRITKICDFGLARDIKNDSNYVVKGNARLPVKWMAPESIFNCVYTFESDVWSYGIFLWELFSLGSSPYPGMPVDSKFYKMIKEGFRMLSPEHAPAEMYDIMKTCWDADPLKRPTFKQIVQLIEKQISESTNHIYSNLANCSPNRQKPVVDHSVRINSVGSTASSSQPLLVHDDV
Sequence of Tyrosine-protein kinase ABL1 (P00519 whole entry): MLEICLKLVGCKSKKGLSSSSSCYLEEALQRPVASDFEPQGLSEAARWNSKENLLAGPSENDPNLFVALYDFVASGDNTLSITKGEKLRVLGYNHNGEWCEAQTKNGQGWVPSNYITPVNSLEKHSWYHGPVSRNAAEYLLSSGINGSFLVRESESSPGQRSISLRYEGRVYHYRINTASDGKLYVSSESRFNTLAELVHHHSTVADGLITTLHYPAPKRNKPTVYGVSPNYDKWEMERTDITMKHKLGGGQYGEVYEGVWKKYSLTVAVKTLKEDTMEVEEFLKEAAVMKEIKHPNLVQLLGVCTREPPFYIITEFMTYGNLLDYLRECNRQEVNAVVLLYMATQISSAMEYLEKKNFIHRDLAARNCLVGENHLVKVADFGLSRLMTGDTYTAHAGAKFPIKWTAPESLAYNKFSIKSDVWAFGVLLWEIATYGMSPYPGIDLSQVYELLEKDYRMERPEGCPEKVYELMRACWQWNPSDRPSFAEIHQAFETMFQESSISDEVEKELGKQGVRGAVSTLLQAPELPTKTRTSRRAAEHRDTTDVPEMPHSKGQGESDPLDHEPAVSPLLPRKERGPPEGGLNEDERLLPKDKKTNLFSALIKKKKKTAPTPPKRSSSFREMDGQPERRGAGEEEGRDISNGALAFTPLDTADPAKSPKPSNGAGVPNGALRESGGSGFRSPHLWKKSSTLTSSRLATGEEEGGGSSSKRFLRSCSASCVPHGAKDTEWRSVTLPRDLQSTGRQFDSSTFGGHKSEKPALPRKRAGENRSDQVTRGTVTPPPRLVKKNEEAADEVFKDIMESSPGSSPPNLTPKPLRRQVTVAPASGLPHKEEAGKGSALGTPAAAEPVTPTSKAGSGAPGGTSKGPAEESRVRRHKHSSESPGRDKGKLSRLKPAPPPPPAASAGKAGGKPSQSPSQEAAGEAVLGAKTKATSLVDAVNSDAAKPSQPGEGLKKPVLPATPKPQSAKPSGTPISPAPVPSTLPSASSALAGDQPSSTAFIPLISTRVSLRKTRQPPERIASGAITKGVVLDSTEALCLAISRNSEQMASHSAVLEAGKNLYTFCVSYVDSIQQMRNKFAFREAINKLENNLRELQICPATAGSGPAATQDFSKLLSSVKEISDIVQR
Sequence of Epithelial discoidin domain-containing receptor 1 (Q08345 whole entry, the tested form may be a part): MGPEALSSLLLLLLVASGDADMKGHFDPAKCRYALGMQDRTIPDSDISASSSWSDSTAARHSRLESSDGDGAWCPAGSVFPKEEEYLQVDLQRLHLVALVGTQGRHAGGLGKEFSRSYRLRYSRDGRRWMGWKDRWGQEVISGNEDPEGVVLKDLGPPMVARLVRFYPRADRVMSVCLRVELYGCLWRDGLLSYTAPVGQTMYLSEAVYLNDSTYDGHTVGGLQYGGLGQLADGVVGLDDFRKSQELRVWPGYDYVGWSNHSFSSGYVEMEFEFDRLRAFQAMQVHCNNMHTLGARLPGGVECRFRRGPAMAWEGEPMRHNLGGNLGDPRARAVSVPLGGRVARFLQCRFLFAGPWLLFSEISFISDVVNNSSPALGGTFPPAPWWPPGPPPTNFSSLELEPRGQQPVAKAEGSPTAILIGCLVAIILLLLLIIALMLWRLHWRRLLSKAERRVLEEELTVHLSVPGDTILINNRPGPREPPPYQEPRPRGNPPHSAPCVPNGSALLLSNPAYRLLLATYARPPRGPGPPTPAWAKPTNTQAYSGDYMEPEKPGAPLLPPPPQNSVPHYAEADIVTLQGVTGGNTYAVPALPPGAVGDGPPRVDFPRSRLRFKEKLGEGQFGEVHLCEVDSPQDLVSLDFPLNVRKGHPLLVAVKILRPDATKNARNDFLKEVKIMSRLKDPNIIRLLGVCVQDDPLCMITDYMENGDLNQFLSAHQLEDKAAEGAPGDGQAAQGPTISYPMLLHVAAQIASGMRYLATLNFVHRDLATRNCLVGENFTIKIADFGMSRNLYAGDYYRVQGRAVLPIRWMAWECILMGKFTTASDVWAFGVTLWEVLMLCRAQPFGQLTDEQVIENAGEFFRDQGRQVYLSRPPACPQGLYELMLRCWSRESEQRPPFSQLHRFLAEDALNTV
Sequence of Tyrosine-protein kinase Lck (P06239 whole entry, the tested form may be a part): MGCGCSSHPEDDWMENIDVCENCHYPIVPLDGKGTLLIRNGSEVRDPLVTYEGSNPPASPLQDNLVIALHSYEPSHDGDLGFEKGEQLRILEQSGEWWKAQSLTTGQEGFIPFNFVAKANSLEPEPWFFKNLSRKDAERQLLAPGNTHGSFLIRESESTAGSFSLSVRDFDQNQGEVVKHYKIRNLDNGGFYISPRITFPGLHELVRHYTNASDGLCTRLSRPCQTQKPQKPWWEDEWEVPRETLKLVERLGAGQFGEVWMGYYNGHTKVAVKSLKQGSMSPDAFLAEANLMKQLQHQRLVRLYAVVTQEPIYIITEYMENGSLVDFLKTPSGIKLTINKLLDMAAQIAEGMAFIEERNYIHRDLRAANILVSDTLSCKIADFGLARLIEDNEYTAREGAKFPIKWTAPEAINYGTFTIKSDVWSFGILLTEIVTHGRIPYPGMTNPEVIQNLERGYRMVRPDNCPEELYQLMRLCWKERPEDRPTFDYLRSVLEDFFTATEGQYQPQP
Sequence of Tyrosine-protein kinase Blk (P51451 whole entry, the tested form may be a part): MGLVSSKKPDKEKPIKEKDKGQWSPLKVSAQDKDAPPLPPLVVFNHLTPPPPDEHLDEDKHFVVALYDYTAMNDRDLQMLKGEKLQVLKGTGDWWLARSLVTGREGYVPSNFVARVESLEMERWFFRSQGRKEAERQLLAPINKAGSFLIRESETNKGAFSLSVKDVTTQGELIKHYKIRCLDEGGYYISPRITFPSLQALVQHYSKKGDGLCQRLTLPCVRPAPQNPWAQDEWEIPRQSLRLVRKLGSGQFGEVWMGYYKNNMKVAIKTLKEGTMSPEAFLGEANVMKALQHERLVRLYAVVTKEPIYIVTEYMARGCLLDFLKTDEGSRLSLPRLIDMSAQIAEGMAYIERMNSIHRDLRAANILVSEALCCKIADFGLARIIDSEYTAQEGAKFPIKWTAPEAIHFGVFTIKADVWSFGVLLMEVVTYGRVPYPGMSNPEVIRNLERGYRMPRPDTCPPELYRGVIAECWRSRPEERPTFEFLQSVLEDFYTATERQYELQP

inhibition [2]: Active
SMILES: Cc1ccc(NC(=O)c2ccc(CN3CCN(C)CC3)cc2)cc1Nc1nccc(-c2cccnc2)n1 [IMATINIB]
Activity [1]: Active

IC50 [3]: 81 nM
inhibition [4]: Active
GI50 [5]: 9770 nM
GI50 [6]: 149 nM
inhibition [7]: Active
inhibition [11]: Active
Activity [12]: 0.8%
IC50 [14]: 12 nM
GI50 [15]: 33 nM
inhibition [16]: Active
half-life [17]: 2.83 h
inhibition [18]: Active
inhibition [19]: Active
MRT last [20]: 5.75 h
IC50 [21]: 46 nM
inhibition [22]: Active
SMILES: Cc1ccc(C(=O)N2CCC(Oc3cc(NC(=O)c4ccc(CN5CCN(C)CC5)c(C(F)(F)F)c4)ccc3C)CC2)cn1
Activity [8]: Active
Activity [9]: Active
Activity [10]: Active
Activity [13]: Dose-dependent effect
